# Laboratory results reported in ChEMBL document CHEMBL1133083, “Synthesis and immunosuppressive activity of 2-substituted 2-aminopropane-1,3-diols and 2-aminoethanols” (2000).
# Key:
# Rattus norvegicus [1] = species: Rattus norvegicus; assay: Lymphocyte-decreasing effect against F344 rats.; assay type: functional; conditions: for ED50: read-out: ID50 (the source's name)
# Summary of the method: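 F344 rats aged 5 weeks were dosed intraperitoneally in 20% hydroxypropyl-β-cyclodextrin. Peripheral blood was taken 24 h later and total lymphocytes counted by lymphocyte gating. ID₅₀/ID₈₀ is the lowest dose lowering the lymphocyte count by 50% or 80% of the vehicle-treated control.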
# Rattus norvegicus [2] = assay: Immunosuppressive activity against skin allograft in F344 recipient (rat) from LEW donor (rat) at a concentration of 0.3 mg/kg; assay type: functional
# Summary of the method: (§1)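 MHC-compatible skin allograft: LEW (RT1^l) donor skin to F344 (RT1^lv1) recipients, all rats 4-6 weeks old. Full-thickness 2.0 × 2.0 cm grafts were placed on the recipient's lateral thorax under sterile bactericidal gauze. Read-out was mean survival time in days ± SE, with four animals per group. Deaths were scored as toxic.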
# Rattus norvegicus [3] = assay: Immunosuppressive activity against skin allograft in F344 recipient (rat) from LEW donor (rat) at a concentration of 1 mg/kg; assay type: functional; summary of the method: as §1
# Rattus norvegicus [4] = assay: Immunosuppressive activity against skin allograft in F344 recipient (rat) from LEW donor (rat) at a concentration of 3 mg/kg; assay type: functional; summary of the method: as §1
# Rattus norvegicus [5] = species: Rattus norvegicus; assay: T cell-decreasing effect in spleen cells of WKAH rat which were injected into foot-pad of LEW rat.; assay type: functional; conditions: read-out: ID50 (the source's name)
# Summary of the method: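 T-cell decrease was measured in the popliteal node gain model: WKAH spleen cells (5 × 10⁶) injected into the LEW rat footpad, with oral dosing for 4 days from the day of injection. Blood T-cells were counted by two-colour flow cytometry with FITC anti-rat CD3 (1F4) and PE anti-rat CD45RA (OX-33). Value is ID₅₀ (mg/kg).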
# Rattus norvegicus [6] = species: Rattus norvegicus; assay: Immunosuppressive activity against LEW rats injected with spleen cells of WKAH rat in Popliteal Lymph Node Gain Assay.; assay type: functional; conditions: read-out: ID50 (the source's name)
# Summary of the method: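 Popliteal lymph node gain: WKAH rat (RT1^k) spleen cells, 5 × 10⁶, injected into footpad of LEW rats (RT1^l) to enlarge the draining popliteal node. Compound given orally for 4 days starting on the day of cell injection, then popliteal node weighed. Value is ID₅₀ (mg/kg).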
# Rattus norvegicus [7] = assay: Immunosuppressive activity against skin allograft in F344 recipient (rat) from LEW donor (rat) at a concentration of 0.1 mg/kg; assay type: functional; summary of the method: as §1
# Rattus norvegicus [8] = assay: Immunosuppressive activity against skin allograft in F344 recipient (rat) from LEW donor (rat) at a concentration of 3 mg/kg; Toxic; assay type: functional, organism-based; set-up: dose 3 mg/kg
# Rattus norvegicus [9] = assay: Immunosuppressive activity against skin allograft in F344 recipient (rat) from LEW donor (rat) at a concentration of 10 mg/kg; Toxic; assay type: functional, organism-based; set-up: dose 10 mg/kg
# Rattus norvegicus [10] = assay: Immunosuppressive activity against skin allograft in F344 recipient (rat) from LEW donor (rat) at a concentration of 10 mg/kg; assay type: functional; summary of the method: as §1
# Rattus norvegicus [11] = assay: Immunosuppressive activity against skin allograft in F344 recipient (rat) from LEW donor (rat) at a concentration of 30 mg/kg; assay type: functional; summary of the method: as §1
structure (smiles),measurement,setting,value
CCCCCCCCc1ccc(CCC(N)(CO)CO)s1.Cl,ID80,Rattus norvegicus [1],>3 mg/kg
same,ED50,Rattus norvegicus [1],1 mg/kg
same,MST,Rattus norvegicus [2],13 days
same,MST,Rattus norvegicus [3],17.3 days
same,MST,Rattus norvegicus [4],21 days
CCCCCCCC(O)c1ccc(CCC(N)(CO)CO)cc1 (stereo unspecified),ID80,Rattus norvegicus [1],0.3 mg/kg
same,ED50,Rattus norvegicus [1],0.1 mg/kg
CCCCCCCCc1ccc(CCC(N)(CO)C(=O)O)cc1 (stereo unspecified),ED50,Rattus norvegicus [5],> 10 mg/kg
same,ED50,Rattus norvegicus [6],> 10 mg/kg
CCCCCCCc1ccc(CCC(N)(CO)CO)cc1.Cl,ID80,Rattus norvegicus [1],0.3 mg/kg
same,ED50,Rattus norvegicus [1],0.1 mg/kg
Cl.NC(CO)(CO)CCCCCCCCCCc1ccccc1,ID80,Rattus norvegicus [1],1 mg/kg
same,ED50,Rattus norvegicus [1],0.3 mg/kg
same,MST,Rattus norvegicus [7],11.5 days
same,MST,Rattus norvegicus [2],21.5 days
same,MST,Rattus norvegicus [3],27 days
same,MST,Rattus norvegicus [8],Toxic
CCCCCCCOc1ccc(CC[C@@](C)(N)CO)cc1.Cl,ED50,Rattus norvegicus [5],0.0092 mg/kg
CCCCCCCOc1ccc(CCC(N)(CO)CCC)cc1 (stereo unspecified),ED50,Rattus norvegicus [5],7.3 mg/kg
CCCCCCCOc1ccc(CCC(N)(CO)CO)cc1.Cl,ED50,Rattus norvegicus [5],0.014 mg/kg
same,ID80,Rattus norvegicus [1],0.1 mg/kg
same,ED50,Rattus norvegicus [1],0.03 mg/kg
same,MST,Rattus norvegicus [7],15 days
same,MST,Rattus norvegicus [2],23.5 days
same,MST,Rattus norvegicus [3],33.8 days
same,MST,Rattus norvegicus [9],Toxic
same,MST,Rattus norvegicus [4],39.5 days
CCCCCCCOc1ccc(CCC(N)(CO)CCCC)cc1 (stereo unspecified),ED50,Rattus norvegicus [5],> 10 mg/kg
same,ED50,Rattus norvegicus [6],> 10 mg/kg
CCCCCCCCc1ccc(CCC(N)(CO)CCO)cc1 (stereo unspecified),ED50,Rattus norvegicus [5],0.12 mg/kg
same,ED50,Rattus norvegicus [6],0.009 mg/kg
CCCCCCCCCCCCCc1ccc(CCC(N)(CO)CO)cc1.Cl,ID80,Rattus norvegicus [1],1 mg/kg
same,ED50,Rattus norvegicus [1],0.03 mg/kg
CCCCCCc1ccc(CCCCC(N)(CO)CO)cc1,ID80,Rattus norvegicus [1],>3 mg/kg
same,ED50,Rattus norvegicus [1],> 3 mg/kg
same,MST,Rattus norvegicus [10],18.8 days
same,MST,Rattus norvegicus [4],13.8 days
CCCCCCCCc1ccc(CCC(N)(CCO)CCO)cc1,ED50,Rattus norvegicus [5],> 10 mg/kg
same,ED50,Rattus norvegicus [6],> 10 mg/kg
CCCCCCCCCCCCCCc1ccc(CCC(N)(CO)CO)cc1.Cl,ID80,Rattus norvegicus [1],>3 mg/kg
same,ED50,Rattus norvegicus [1],1 mg/kg
CCCCCCCc1ccc(CCCC(N)(CO)CO)cc1.Cl,ID80,Rattus norvegicus [1],>3 mg/kg
same,ED50,Rattus norvegicus [1],> 3 mg/kg
same,MST,Rattus norvegicus [10],10.5 days
same,MST,Rattus norvegicus [4],9 days
CCCCCCC/C(=N\O)c1ccc(CCC(N)(CO)CO)cc1,ID80,Rattus norvegicus [1],1 mg/kg
same,ED50,Rattus norvegicus [1],0.03 mg/kg
CCCCCCCOc1ccc(CC[C@](N)(CO)CCO)cc1.Cl,ED50,Rattus norvegicus [5],4.2 mg/kg
same,ED50,Rattus norvegicus [6],4.2 mg/kg
CCCCCCCN(C)c1ccc(CCC(N)(CO)CO)cc1.Cl,ID80,Rattus norvegicus [1],1 mg/kg
same,ED50,Rattus norvegicus [1],1 mg/kg
same,MST,Rattus norvegicus [3],21.3 days
same,MST,Rattus norvegicus [9],Toxic
same,MST,Rattus norvegicus [4],29 days
C/C=C/C[C@@H](C)[C@@H](O)[C@H]1C(=O)N[C@@H](CC)C(=O)N(C)CC(=O)N(C)[C@@H](CC(C)C)C(=O)N[C@@H](C(C)C)C(=O)N(C)[C@@H](CC(C)C)C(=O)N[C@@H](C)C(=O)N[C@H](C)C(=O)N(C)[C@@H](CC(C)C)C(=O)N(C)[C@@H](CC(C)C)C(=O)N(C)[C@@H](C(C)C)C(=O)N1C [CYCLOSPORINE],ED50,Rattus norvegicus [5],> 30 mg/kg
same,ID80,Rattus norvegicus [1],>30 mg/kg
same,ED50,Rattus norvegicus [1],> 30 mg/kg
same,MST,Rattus norvegicus [3],8 days
same,MST,Rattus norvegicus [4],10.8 days
same,MST,Rattus norvegicus [11],19.8 days
CCCCCCCCCCc1ccc(CCC(N)(CO)CO)cc1.Cl,ID80,Rattus norvegicus [1],0.1 mg/kg
same,ED50,Rattus norvegicus [1],0.1 mg/kg
same,MST,Rattus norvegicus [7],20 days
same,MST,Rattus norvegicus [2],37.8 days
same,MST,Rattus norvegicus [3],48 days
same,MST,Rattus norvegicus [8],Toxic
CCCCCCCCc1ccc(CCC(N)(CO)CO)cc1.Cl [FINGOLIMOD HYDROCHLORIDE],ED50,Rattus norvegicus [5],0.024 mg/kg
same,ED50,Rattus norvegicus [6],0.0097 mg/kg
same,ID80,Rattus norvegicus [1],0.1 mg/kg
same,ED50,Rattus norvegicus [1],0.03 mg/kg
same,MST,Rattus norvegicus [7],25.3 days
same,MST,Rattus norvegicus [2],31.3 days
same,MST,Rattus norvegicus [3],39.5 days
same,MST,Rattus norvegicus [9],Toxic
same,MST,Rattus norvegicus [4],52 days
CCCCCCCCCc1ccc(CCC(N)(CO)CO)cc1.Cl,ID80,Rattus norvegicus [1],0.1 mg/kg
same,ED50,Rattus norvegicus [1],0.03 mg/kg
same,MST,Rattus norvegicus [2],23 days
same,MST,Rattus norvegicus [3],32 days
same,MST,Rattus norvegicus [8],Toxic
CCCCCCCCc1ccc(CCC(N)CO)cc1.Cl (stereo unspecified),ED50,Rattus norvegicus [5],> 10 mg/kg
same,ED50,Rattus norvegicus [6],> 10 mg/kg
CCCCCCCCc1ccc(CCC(C)(N)CCO)cc1.Cl (stereo unspecified),ED50,Rattus norvegicus [5],> 10 mg/kg
same,ED50,Rattus norvegicus [6],> 10 mg/kg
C=CCC(N)(CO)CCc1ccc(OCCCCCCC)cc1 (stereo unspecified),ED50,Rattus norvegicus [5],3.1 mg/kg
same,ED50,Rattus norvegicus [6],1.9 mg/kg
CCCCCCCOc1ccc(CCC(N)(CC)CO)cc1.Cl (stereo unspecified),ED50,Rattus norvegicus [5],0.044 mg/kg
CCCCCCCOc1ccc(CC[C@@](N)(CO)CCO)cc1.Cl,ED50,Rattus norvegicus [5],0.018 mg/kg
same,ED50,Rattus norvegicus [6],0.017 mg/kg
CCCCc1ccc(CCCCCCC(N)(CO)CO)cc1.Cl,ID80,Rattus norvegicus [1],1 mg/kg
same,ED50,Rattus norvegicus [1],0.3 mg/kg
same,MST,Rattus norvegicus [10],13.5 days
same,MST,Rattus norvegicus [4],9.8 days
CCCCCCCCCCc1ccc(C(N)(CO)CO)cc1.Cl,ID80,Rattus norvegicus [1],>3 mg/kg
same,ED50,Rattus norvegicus [1],0.3 mg/kg
CCCCCCCOc1ccc(CC[C@](N)(CO)CCC)cc1,ED50,Rattus norvegicus [5],> 10 mg/kg
same,ED50,Rattus norvegicus [6],> 10 mg/kg
CCCCCCCOc1ccc(CCC(N)(CO)CCO)cc1 (stereo unspecified),ED50,Rattus norvegicus [5],0.055 mg/kg
same,ED50,Rattus norvegicus [6],0.038 mg/kg
CCCCCCCCCCCCc1ccc(CCC(N)(CO)CO)cc1.Cl,ID80,Rattus norvegicus [1],1 mg/kg
same,ED50,Rattus norvegicus [1],0.1 mg/kg
same,MST,Rattus norvegicus [7],12 days
same,MST,Rattus norvegicus [2],22.8 days
same,MST,Rattus norvegicus [3],40.5 days
same,MST,Rattus norvegicus [9],Toxic
same,MST,Rattus norvegicus [4],53 days
CCCCCCCCCCCCCCC(N)(CO)CO.Cl,ID80,Rattus norvegicus [1],0.3 mg/kg
same,ED50,Rattus norvegicus [1],0.3 mg/kg
same,MST,Rattus norvegicus [7],13.8 days
same,MST,Rattus norvegicus [2],26.5 days
same,MST,Rattus norvegicus [3],37.3 days
same,MST,Rattus norvegicus [9],Toxic
same,MST,Rattus norvegicus [4],45.5 days
CCCCCCCC(=O)c1ccc(CCC(N)(CO)CO)cc1,ID80,Rattus norvegicus [1],0.3 mg/kg
same,ED50,Rattus norvegicus [1],0.03 mg/kg
same,MST,Rattus norvegicus [7],19.8 days
same,MST,Rattus norvegicus [2],25.5 days
same,MST,Rattus norvegicus [3],32.5 days
same,MST,Rattus norvegicus [8],Toxic
CCCCCCCSc1ccc(CCC(N)(CO)CO)cc1,ID80,Rattus norvegicus [1],0.03 mg/kg
same,ED50,Rattus norvegicus [1],0.03 mg/kg
same,MST,Rattus norvegicus [7],22.3 days
same,MST,Rattus norvegicus [2],36 days
same,MST,Rattus norvegicus [3],44.5 days
same,MST,Rattus norvegicus [8],Toxic
CCc1ccc(CCCCCCCCC(N)(CO)CO)cc1.Cl,ID80,Rattus norvegicus [1],>3 mg/kg
same,ED50,Rattus norvegicus [1],> 3 mg/kg
same,MST,Rattus norvegicus [10],8.6 days
same,MST,Rattus norvegicus [4],8.5 days
CCCCCCCCc1ccccc1CCC(N)(CO)CO.Cl,ID80,Rattus norvegicus [1],>3 mg/kg
same,ED50,Rattus norvegicus [1],> 3 mg/kg
CCCCCCCCCc1ccc(CC(N)(CO)CO)cc1.Cl,ID80,Rattus norvegicus [1],>3 mg/kg
same,ED50,Rattus norvegicus [1],> 3 mg/kg
same,MST,Rattus norvegicus [10],11.8 days
same,MST,Rattus norvegicus [4],9.8 days
CCCCCCCOc1ccc(CCC(N)(CO)C(C)C)cc1.Cl (stereo unspecified),ED50,Rattus norvegicus [5],4.5 mg/kg
CCCCCCCCCCCc1ccc(CCC(N)(CO)CO)cc1.Cl,ID80,Rattus norvegicus [1],0.1 mg/kg
same,ED50,Rattus norvegicus [1],0.1 mg/kg
same,MST,Rattus norvegicus [2],23.3 days
same,MST,Rattus norvegicus [3],39.3 days
same,MST,Rattus norvegicus [8],Toxic
CCCCCCCCc1ccc(CCC(N)(CO)CCCO)cc1.Cl (stereo unspecified),ED50,Rattus norvegicus [5],0.021 mg/kg
same,ED50,Rattus norvegicus [6],0.085 mg/kg
CCCCCCCOc1ccc(CC[C@@](N)(CO)CCC)cc1,ED50,Rattus norvegicus [5],4.4 mg/kg
CCCCCCCCc1cccc(CCC(N)(CO)CO)c1.Cl,ID80,Rattus norvegicus [1],>3 mg/kg
same,ED50,Rattus norvegicus [1],> 3 mg/kg
